According to ChEMBL document CHEMBL1127575, “Synthesis of androst-5-en-7-ones and androsta-3,5-dien-7-ones and their related 7-deoxy analogs as conformational and catalytic probes for the active site of aromatase” (J Med Chem, 1994):

Legend:
Aromatase [1] = molecular target: T1, Aromatase (Homo sapiens, UniProt P11511); assay: In vitro competitive inhibitory activity was measured on Cytochrome P450 19A1 of human placental microsomes
T1 sequence (P11511 whole entry): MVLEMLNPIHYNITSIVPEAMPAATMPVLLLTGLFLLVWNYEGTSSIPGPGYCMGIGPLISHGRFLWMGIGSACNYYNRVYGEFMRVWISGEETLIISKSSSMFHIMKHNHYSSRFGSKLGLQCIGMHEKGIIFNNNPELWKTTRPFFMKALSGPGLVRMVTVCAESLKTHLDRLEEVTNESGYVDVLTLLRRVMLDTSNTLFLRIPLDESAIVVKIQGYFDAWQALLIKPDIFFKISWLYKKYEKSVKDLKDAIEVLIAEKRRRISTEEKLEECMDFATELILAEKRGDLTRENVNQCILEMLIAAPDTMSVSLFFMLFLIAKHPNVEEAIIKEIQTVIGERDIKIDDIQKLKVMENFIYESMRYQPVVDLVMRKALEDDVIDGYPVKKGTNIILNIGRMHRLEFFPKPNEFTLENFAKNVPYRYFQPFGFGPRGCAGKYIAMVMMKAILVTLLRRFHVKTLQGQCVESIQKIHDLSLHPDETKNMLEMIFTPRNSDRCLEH

Aromatase [2] = molecular target: T1, Aromatase; assay: The binding affinity was determined on Cytochrome P450 19A1 by analysis of Dixon plot
Aromatase [3] = molecular target: T1, Aromatase; assay: Time dependent inactivation of Cytochrome P450 19A1 was obtained by Kitz-Wilson plot
Aromatase [4] = molecular target: T1, Aromatase; assay: Time dependent inactivation of aromatase cytochrome P450 19A1 from Kitz-Wilson plot
How it was run: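 Human placental microsomes (105000g pellet, washed with 0.05 mM dithiothreitol, lyophilized) incubated with inhibitor plus NADPH in 67 mM phosphate buffer in air. Residual aromatase activity then measured in 5-min kinetic assay by 3H2O release from [1β-3H]androstenedione. Pseudo-first-order loss over first 12 min analysed by Kitz-Wilson method. Double-reciprocal plot of kobs versus inhibitor concentration gave kinact and Ki. Points are means of duplicates.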

Aromatase [5] = molecular target: T1, Aromatase; assay: Binding affinity for aromatase cytochrome P45019A1 by analysis of Dixon plot

For `C[C@]12CC[C@H]3[C@@H](CC=C4CCCC[C@@]43CO)[C@@H]1CCC2=O`, the IC50 (Aromatase [1]) was 6.9 µM and the Ki (Aromatase [2]) was 1 µM.
Molecule `C[C@]12CCCCC1=CC[C@@H]1[C@@H]2CC[C@]2(C)C(=O)CC[C@@H]12` has an IC50 (Aromatase [1]) of 0.66 µM and a Ki (Aromatase [2]) of 0.12 µM.
`CC12CCC3C(C(=O)C=C4C=CCCC43C)C1CCC2=O` (stereo unspecified) showed a Ki (Aromatase [3]) of 0.18 µM, a kinact (Aromatase [3]) of 0.00198 s⁻¹ and an IC50 (Aromatase [1]) of 1.8 µM. The Ki (Aromatase [2]) was 0.22 µM.
In the case of `CC12CCCCC1=CC(=O)C1C2CCC2(C)C(O)CCC12` (stereo unspecified), the IC50 (Aromatase [1]) is reported as 42 µM and the Ki (Aromatase [2]) is reported as 5.5 µM.
In the case of `CC12CCC3C(C(=O)C=C4C=CCCC43C=O)C1CCC2=O` (stereo unspecified), the Ki (Aromatase [4]) is reported as 2.9 µM, the kinact (Aromatase [4]) is reported as 0.00315 s⁻¹ and the IC50 (Aromatase [1]) is reported as 11 µM. The Ki (Aromatase [2]) was 1.8 µM.
`CC12CCC3C(C(=O)C=C4C=CCCC43CO)C1CCC2=O` (stereo unspecified) showed a Ki (Aromatase [4]) of 7 µM, a kinact (Aromatase [4]) of 0.00147 s⁻¹ and an IC50 (Aromatase [1]) of 60 µM. For the same molecule, the Ki (Aromatase [2]) was 15 µM.
In the case of `CC12CCC3C(C(=O)C=C4CCCCC43CO)C1CCC2=O` (stereo unspecified), the Ki (Aromatase [3]) is reported as 11 µM, the kinact (Aromatase [3]) is reported as 0.000967 s⁻¹ and the IC50 (Aromatase [1]) is reported as 56 µM. For the same molecule, the Ki (Aromatase [2]) was 11 µM.
Work on `CC12CCC3C(CC=C4CCCCC43CO)C1CCC2O` (stereo unspecified) yielded a Ki (Aromatase [5]) of 9.8 µM and an IC50 (Aromatase [1]) of 62 µM.
In the case of `CC12CCC3C4CCC(=O)C=C4CCC3C1CCC2=O` (stereo unspecified), the Ki (Aromatase [5]) is reported as 0.14 µM and the IC50 (Aromatase [1]) is reported as 1.2 µM.
Molecule `CC12CCC=CC1=CC(=O)C1C2CCC2(C)C1CC[C@@H]2O` (stereo partly specified) has an IC50 (Aromatase [1]) of 42 µM and a Ki (Aromatase [2]) of 5.3 µM.
`CC12CCC3C(C(=O)C=C4CCCCC43CO)C1CCC2O` (stereo unspecified) gave an IC50 (Aromatase [1]) of 140 µM and a Ki (Aromatase [2]) of 45 µM.
In the case of `CC12CCCCC1=CCC1C2CCC2(C)C(O)CCC12` (stereo unspecified), the IC50 (Aromatase [1]) is reported as 30 µM and the Ki (Aromatase [2]) is reported as 3 µM.
`CC12CCC3C(C(=O)C=C4CCCCC43C)C1CCC2=O` (stereo unspecified) gave a Ki (Aromatase [3]) of 0.15 µM, a kinact (Aromatase [3]) of 0.00115 s⁻¹ and an IC50 (Aromatase [1]) of 1.8 µM. The Ki (Aromatase [2]) was 0.25 µM.
With `CC12CCC3C4CCCCC4=CC(=O)C3C1CCC2=O` (stereo unspecified) the Ki (Aromatase [3]) was 2.6 µM, the kinact (Aromatase [3]) was 0.00113 s⁻¹ and the IC50 (Aromatase [1]) was 28 µM. For the same molecule, the Ki (Aromatase [2]) was 2.4 µM.
Work on `CC12CCC=CC1=CCC1C2CCC2(C)C1CC[C@@H]2O` (stereo partly specified) yielded an IC50 (Aromatase [1]) of 18 µM and a Ki (Aromatase [2]) of 2 µM.
For `CC12CCC3C(CC=C4C=CCCC43C)C1CCC2=O` (stereo unspecified), the IC50 (Aromatase [1]) was 0.34 µM and the Ki (Aromatase [2]) was 0.058 µM.
With `CC12CCC3C(C(=O)C=C4CCCCC43C=O)C1CCC2=O` (stereo unspecified) the Ki (Aromatase [3]) was 20 µM, the kinact (Aromatase [3]) was 0.00238 s⁻¹ and the IC50 (Aromatase [1]) was 60 µM. The Ki (Aromatase [2]) was 13 µM.
For `CC12CCC3C(CC=C4CCCCC43C)C1C[C@@H](Br)C2=O` (stereo partly specified), the IC50 (Aromatase [1]) was 55 µM and the Ki (Aromatase [2]) was 11 µM.
With `CC12CCC3C4CCC=CC4=CC(=O)C3C1CCC2=O` (stereo unspecified) the IC50 (Aromatase [1]) was 33 µM and the Ki (Aromatase [2]) was 3 µM.
Molecule `CC12CCC3C(CC=C4CCCCC43C=O)C1CCC2=O` (stereo unspecified) has a Ki (Aromatase [5]) of 1.4 µM and an IC50 (Aromatase [1]) of 9 µM.
`C[C@]12CCC(=O)C=C1CC[C@@H]1[C@@H]2CC[C@]2(C)C(=O)CC[C@@H]12` [ANDROSTENEDIONE] gave a Ki (Aromatase [5]) of 0.02 µM and an IC50 (Aromatase [1]) of 0.3 µM.
